Test results as given in ChEMBL document CHEMBL1141754, “A labdane diterpene glucoside from the rhizomes of Curcuma mangga” (J Nat Prod, 2005).

test system: not listed separately; assay: Antioxidant activity assessed as inhibition of copper-induced lipid peroxidation by Fe3(CN)6 method at 300 uM; format: functional; set-up: scale not given: the % may be the effect or the level left

Going from COc1cc(/C=C/C(=O)CC(=O)/C=C/c2ccc(O)c(OC)c2)ccc1O [CURCUMIN] to COc1cc(/C=C/C(O)=C/C(=O)/C=C/c2ccc(O)cc2)ccc1O [DEMETHOXYCURCUMIN], the Activity falls from 96.5% to 93.8%.

Compared with O=C(/C=C/c1ccc(O)cc1)CC(=O)/C=C/c1ccc(O)cc1 [BISDEMETHOXYCURCUMIN], O=C(/C=C/C=C/c1ccc(O)cc1)/C=C/c1ccc(O)cc1 is lower in Activity: 93.3% for the first, 92.9% for the second.

First: COc1cc2ccc(=O)oc2cc1O [SCOPOLETIN]
Second: O=c1c(O)c(-c2ccc(O)c(O)c2)oc2cc(O)cc(O)c12
The Activity of the first is higher: 94.9% for the first, 51.3% for the second.

First: Cc1cc(C(C)(C)C)c(O)c(C(C)(C)C)c1
Second: Cc1c(C)c2c(c(C)c1O)CC[C@@](C)(CCC[C@H](C)CCC[C@H](C)CCCC(C)C)O2
The Activity of the first is higher: 99.9% for the first, 45.2% for the second.

Going from C=C1CC[C@H]2C(C)(C)CCC[C@]2(C)[C@H]1C[C@@H](O)C1=CC(O)OC1=O (stereo partly specified) [ZERUMIN B] to C=C1CC[C@H]2C(C)(C)CCC[C@]2(C)[C@H]1C/C=C(/C=O)CC=O, the Activity falls from 16.5% to 5.7%.

First: CC1(C)[C@@H](O[C@@H]2O[C@H](CO)[C@@H](O)[C@H](O)[C@H]2O)CC[C@]2(C)[C@H]3CC(C4=CCOC4=O)OC(O)[C@H]3CC[C@@H]12 (stereo partly specified)
Second: C=C1CC[C@H]2C(C)(C)CCC[C@]2(C)[C@H]1C/C=C(/C=O)CC(OC)OC
The Activity of the first is lower: 0% for the first, 11.5% for the second.

test system: HL-60; assay: Cytotoxicity against human HL60; format: functional, cell-based
Summary of the method: (§1)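 Five human cancer lines: HL-60 (leukemia), HepG2 (liver), MCF-7 (breast), DU-145 (prostate) and NCI-H460 (lung). IC50 given in μM ± SD from three experiments, each run in triplicate.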

COc1cc(/C=C/C(=O)CC(=O)/C=C/c2ccc(O)c(OC)c2)ccc1O [CURCUMIN] and COc1cc(/C=C/C(O)=C/C(=O)/C=C/c2ccc(O)cc2)ccc1O [DEMETHOXYCURCUMIN] are within 1.5-fold of each other in IC50: 34.2 µM for the first, 24.2 µM for the second.

Going from O=C(/C=C/c1ccc(O)cc1)CC(=O)/C=C/c1ccc(O)cc1 [BISDEMETHOXYCURCUMIN] to COc1cc2ccc(=O)oc2cc1O [SCOPOLETIN], the IC50 rises from 25.1 µM to greater than 50 µM. The first is the more potent here.

Work on C=C1CC[C@H]2C(C)(C)CCC[C@]2(C)[C@H]1C[C@@H](O)C1=CC(O)OC1=O (stereo partly specified) [ZERUMIN B] yielded an IC50 of 7.21 µM.

test system: HepG2; assay: Cytotoxicity against human HepG2; format: functional, cell-based; summary of the method: as §1

Going from COc1cc(/C=C/C(=O)CC(=O)/C=C/c2ccc(O)c(OC)c2)ccc1O [CURCUMIN] to COc1cc(/C=C/C(O)=C/C(=O)/C=C/c2ccc(O)cc2)ccc1O [DEMETHOXYCURCUMIN], the IC50 rises from 35.5 µM to greater than 50 µM. The first is the more potent here.

O=C(/C=C/c1ccc(O)cc1)CC(=O)/C=C/c1ccc(O)cc1 [BISDEMETHOXYCURCUMIN] and COc1cc2ccc(=O)oc2cc1O [SCOPOLETIN] cannot be ordered by IC50: greater than 50 µM for the first, greater than 50 µM for the second.

C=C1CC[C@H]2C(C)(C)CCC[C@]2(C)[C@H]1C[C@@H](O)C1=CC(O)OC1=O (stereo partly specified) [ZERUMIN B] showed an IC50 of 25.3 µM.

test system: MCF7; assay: Cytotoxicity against human MCF7; format: functional, cell-based; summary of the method: as §1

Compared with COc1cc(/C=C/C(=O)CC(=O)/C=C/c2ccc(O)c(OC)c2)ccc1O [CURCUMIN], COc1cc(/C=C/C(O)=C/C(=O)/C=C/c2ccc(O)cc2)ccc1O [DEMETHOXYCURCUMIN] is 1.8-fold higher in IC50: 10.4 µM for the first, 18.5 µM for the second. The first is the more potent here.

Going from O=C(/C=C/c1ccc(O)cc1)CC(=O)/C=C/c1ccc(O)cc1 [BISDEMETHOXYCURCUMIN] to COc1cc2ccc(=O)oc2cc1O [SCOPOLETIN], the IC50 rises from 33.8 µM to greater than 50 µM.

Work on C=C1CC[C@H]2C(C)(C)CCC[C@]2(C)[C@H]1C[C@@H](O)C1=CC(O)OC1=O (stereo partly specified) [ZERUMIN B] yielded an IC50 of 0.59 µM.

test system: DU-145; assay: Cytotoxicity against human DU145; format: functional, cell-based; summary of the method: as §1

COc1cc(/C=C/C(=O)CC(=O)/C=C/c2ccc(O)c(OC)c2)ccc1O [CURCUMIN] and COc1cc(/C=C/C(O)=C/C(=O)/C=C/c2ccc(O)cc2)ccc1O [DEMETHOXYCURCUMIN] are within 1.5-fold of each other in IC50: 20.6 µM for the first, 21.7 µM for the second.

First: O=C(/C=C/c1ccc(O)cc1)CC(=O)/C=C/c1ccc(O)cc1 [BISDEMETHOXYCURCUMIN]
Second: COc1cc2ccc(=O)oc2cc1O [SCOPOLETIN]
The IC50 of the first is lower: 30.1 µM for the first, greater than 50 µM for the second. The first is the more potent here.

C=C1CC[C@H]2C(C)(C)CCC[C@]2(C)[C@H]1C[C@@H](O)C1=CC(O)OC1=O (stereo partly specified) [ZERUMIN B] gave an IC50 of 11.2 µM.

test system: NCI-H460; assay: Cytotoxicity against human NCI-H460; format: functional, cell-based; summary of the method: as §1

COc1cc(/C=C/C(=O)CC(=O)/C=C/c2ccc(O)c(OC)c2)ccc1O [CURCUMIN] and COc1cc(/C=C/C(O)=C/C(=O)/C=C/c2ccc(O)cc2)ccc1O [DEMETHOXYCURCUMIN] are within 1.5-fold of each other in IC50: 27.6 µM for the first, 25.7 µM for the second.

O=C(/C=C/c1ccc(O)cc1)CC(=O)/C=C/c1ccc(O)cc1 [BISDEMETHOXYCURCUMIN] and COc1cc2ccc(=O)oc2cc1O [SCOPOLETIN] cannot be ordered by IC50: 88.1 µM for the first, greater than 50 µM for the second.
